The record followed here is ChEMBL document CHEMBL4033793, “Potent and Selective Inhibitors of Human Sirtuin 5” (J Med Chem, 2018).

The structures appear in SMILES notation. Starred links: 1 amine or outer side, 2 acyl side, 3 side chain; linkers in the order of their positions; H or OH if unused. Residues, ends and D or L forms follow the SMILES beside them. *: point of attachment. X2 = O=C(CCCC[C@@H]1SC[C@@H]2NC(=O)N[C@@H]21)NCCCOCCOCCOCCCN*; X13 = O=C(O)[C@@H](CC(=O)*)SCc1cccc([N+](=O)[O-])c1; X51 = O=C(O)[C@@H](CC(=O)*)SCc1ccc([N+](=O)[O-])cc1; X46 = CC(C)(C)c1ccc(CS[C@@H](CC(=O)*)C(=O)O)cc1; X56 = Cc1cc(C)c(CS[C@H](CC(=O)*)C(=O)O)c(C)c1; X16 = O=C(O)[C@H](CC(=O)*)SCc1ccc(Cl)c(Cl)c1; X72 = O=C(O)[C@@H](CC(=O)*)SCc1cccc2ccccc12; X23 = O=C(O)[C@@H](CC(=O)*)Sc1cccc2ccccc12; X24 = O=C(O)[C@H](CC(=O)*)SCc1ccc(Cl)cc1Cl; X55 = O=C(O)[C@@H](CC(=O)*)Sc1ccc(Cl)cc1Cl; X43 = O=C(O)[C@H](CC(=O)*)Sc1ccc(Cl)cc1Cl; X66 = COc1ccc(CS[C@@H](CC(=O)*)C(=O)O)cc1; X14 = O=C(O)[C@H](CC(=O)*)SCc1ccc(Cl)cc1; X22 = COc1ccc(CS[C@H](CC(=O)*)C(=O)O)cc1; X33 = Cc1ccc(S[C@@H](CC(=O)*)C(=O)O)cc1C; X48 = O=C(O)[C@@H](CC(=O)*)SCCCc1ccccc1; X70 = O=C(O)[C@H](CC(=O)*)Sc1cccc(Cl)c1; X26 = O=C(O)[C@@H](CC(=O)*)SCCc1ccccc1; X53 = O=C(O)[C@H](CC(=O)*)Sc1ccccc1Cl; X54 = O=C(O)[C@H](CC(=O)*)SCCc1ccccc1; X9 = O=C(O)C(CC(=O)*)Sc1ccc2ccccc2c1; X45 = O=C(O)[C@H](CC(=O)*)SC1CCCCC1; Suc = O=C(CCC(=O)[*:2])[*:1]; Bz = O=C(c1ccccc1)* Where only a bound is given, the exact number is not on record here.

In one assay the target is T1, NAD-dependent protein deacylase sirtuin-5, mitochondrial (Homo sapiens, UniProt Q9NXA8). As to the kind of experiment: Inhibition of human recombinant N-terminal Strep2-tagged SIRT5 expressed in Escherichia coli BL21 (DE3) using Abz-GVLK(glutaryl)AY(NO2)GV-NH2 as substrate in presence of NAD+ by fluorescence assay.
T1 sequence (Q9NXA8 whole entry): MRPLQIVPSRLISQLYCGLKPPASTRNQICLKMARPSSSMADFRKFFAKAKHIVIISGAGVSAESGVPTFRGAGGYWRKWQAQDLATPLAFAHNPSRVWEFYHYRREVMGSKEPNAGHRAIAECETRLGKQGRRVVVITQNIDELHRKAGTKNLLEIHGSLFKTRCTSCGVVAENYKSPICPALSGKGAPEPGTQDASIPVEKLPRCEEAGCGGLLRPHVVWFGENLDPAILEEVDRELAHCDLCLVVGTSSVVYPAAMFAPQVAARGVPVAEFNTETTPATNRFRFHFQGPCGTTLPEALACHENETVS
Regarding `CC(C)C[C@H](NC(=O)[C@@H](NC(=O)CNC(=O)CCC(=O)NCCCOCCOCCOCCCNC(=O)CCCC[C@@H]1SC[C@@H]2NC(=O)N[C@@H]21)C(C)C)C(=O)N[C@@H](CCCCNC(=O)CC(Sc1ccc2ccccc2c1)C(=O)O)C(=O)N[C@@H](CCC(=O)O)C(=O)N[C@@H](Cc1ccc(O)cc1)C(=O)NCC(=O)N[C@H](C(N)=O)C(C)C` (stereo partly specified) ({X2-Suc}-GVLK(X9)EYGV-NH2), the half-maximal inhibitory concentration (IC50) was found to be 0.0911 µM.
Regarding `Cc1ccc(S[C@@H](CC(=O)NCCCC[C@H](NC(=O)[C@H](CC(C)C)NC(=O)[C@@H](NC(=O)CNC(=O)c2ccccc2)C(C)C)C(=O)N[C@@H](CCC(=O)O)C(=O)N[C@@H](Cc2ccc(O)cc2)C(=O)NCC(=O)N[C@H](C(N)=O)C(C)C)C(=O)O)cc1C` (Bz-GVLK(X33)EYGV-NH2), the IC50 was 0.0461 µM.
For the compound `Cc1cc(C)c(CS[C@H](CC(=O)NCCCC[C@H](NC(=O)[C@H](CC(C)C)NC(=O)[C@@H](NC(=O)CNC(=O)c2ccccc2)C(C)C)C(=O)N[C@@H](CCC(=O)O)C(=O)N[C@@H](Cc2ccc(O)cc2)C(=O)NCC(=O)N[C@H](C(N)=O)C(C)C)C(=O)O)c(C)c1` (Bz-GVLK(X56)EYGV-NH2), the IC50 stood at 0.631 µM.
On the same count and under the same terms, for `CC(C)C[C@H](NC(=O)[C@@H](NC(=O)CNC(=O)c1ccccc1)C(C)C)C(=O)N[C@@H](CCCCNC(=O)C[C@H](Sc1cccc(Cl)c1)C(=O)O)C(=O)N[C@@H](CCC(=O)O)C(=O)N[C@@H](Cc1ccc(O)cc1)C(=O)NCC(=O)N[C@H](C(N)=O)C(C)C` (Bz-GVLK(X70)EYGV-NH2) the value was 0.12 µM; for `CC(=O)N[C@@H](CC(C)C)C(=O)N[C@@H](CCCCNC(=O)CC(Sc1ccc2ccccc2c1)C(=O)O)C(=O)N[C@@H](C)C(N)=O` (stereo partly specified), 1.08 µM.
As to `CC(C)C[C@H](NC(=O)[C@@H](NC(=O)CNC(=O)c1ccccc1)C(C)C)C(=O)N[C@@H](CCCCNC(=O)C[C@@H](Sc1ccc(Cl)cc1Cl)C(=O)O)C(=O)N[C@@H](CCC(=O)O)C(=O)N[C@@H](Cc1ccc(O)cc1)C(=O)NCC(=O)N[C@H](C(N)=O)C(C)C` (Bz-GVLK(X55)EYGV-NH2), the IC50 was 2.01 µM.
On the same count and under the same terms, the figure for `CC(C)C[C@H](NC(=O)[C@@H](NC(=O)CNC(=O)c1ccccc1)C(C)C)C(=O)N[C@@H](CCCCNC(=O)C[C@H](SCc1ccc(Cl)cc1Cl)C(=O)O)C(=O)N[C@@H](CCC(=O)O)C(=O)N[C@@H](Cc1ccc(O)cc1)C(=O)NCC(=O)N[C@H](C(N)=O)C(C)C` (Bz-GVLK(X24)EYGV-NH2) is 0.543 µM; for `CC(=O)N[C@@H](CCCCNC(=O)C[C@H](Sc1ccc2ccccc2c1)C(=O)O)C(N)=O` it is 7.4 µM; for `CC(C)C[C@H](NC(=O)[C@@H](NC(=O)CNC(=O)c1ccccc1)C(C)C)C(=O)N[C@@H](CCCCNC(=O)C[C@H](SCc1ccc(Cl)cc1)C(=O)O)C(=O)N[C@@H](CCC(=O)O)C(=O)N[C@@H](Cc1ccc(O)cc1)C(=O)NCC(=O)N[C@H](C(N)=O)C(C)C` (Bz-GVLK(X14)EYGV-NH2) it is 0.893 µM.
For the compound `CC(C)C[C@H](NC(=O)[C@@H](NC(=O)CNC(=O)c1ccccc1)C(C)C)C(=O)N[C@@H](CCCCNC(=O)C[C@H](SCc1ccc(C(C)(C)C)cc1)C(=O)O)C(=O)N[C@@H](CCC(=O)O)C(=O)N[C@@H](Cc1ccc(O)cc1)C(=O)NCC(=O)N[C@H](C(N)=O)C(C)C` (Bz-GVLK(X46)EYGV-NH2), the IC50 was found to be 0.793 µM.
As for `CC(C)C[C@H](NC(=O)[C@@H](NC(=O)CNC(=O)c1ccccc1)C(C)C)C(=O)N[C@@H](CCCCNC(=O)C[C@@H](SCCc1ccccc1)C(=O)O)C(=O)N[C@@H](CCC(=O)O)C(=O)N[C@@H](Cc1ccc(O)cc1)C(=O)NCC(=O)N[C@H](C(N)=O)C(C)C` (Bz-GVLK(X26)EYGV-NH2), the IC50 stood at 0.592 µM.
The same measure, in the same setting: for `CC(C)C[C@H](NC(=O)[C@@H](NC(=O)CNC(=O)c1ccccc1)C(C)C)C(=O)N[C@@H](CCCCNC(=O)C[C@@H](SCc1ccc([N+](=O)[O-])cc1)C(=O)O)C(=O)N[C@@H](CCC(=O)O)C(=O)N[C@@H](Cc1ccc(O)cc1)C(=O)NCC(=O)N[C@H](C(N)=O)C(C)C` (Bz-GVLK(X51)EYGV-NH2) the value was 4.03 µM.
Regarding `CC(C)C[C@H](NC(=O)[C@@H](NC(=O)CNC(=O)c1ccccc1)C(C)C)C(=O)N[C@@H](CCCCNC(=O)C[C@@H](SCCCc1ccccc1)C(=O)O)C(=O)N[C@@H](CCC(=O)O)C(=O)N[C@@H](Cc1ccc(O)cc1)C(=O)NCC(=O)N[C@H](C(N)=O)C(C)C` (Bz-GVLK(X48)EYGV-NH2), the IC50 is 2.06 µM.
For `CC(C)C[C@H](NC(=O)[C@@H](NC(=O)CNC(=O)c1ccccc1)C(C)C)C(=O)N[C@@H](CCCCNC(=O)C[C@H](Sc1ccc(Cl)cc1Cl)C(=O)O)C(=O)N[C@@H](CCC(=O)O)C(=O)N[C@@H](Cc1ccc(O)cc1)C(=O)NCC(=O)N[C@H](C(N)=O)C(C)C` (Bz-GVLK(X43)EYGV-NH2), the IC50 was found to be 0.177 µM.
`CC(C)C[C@H](NC(=O)[C@@H](NC(=O)CNC(=O)c1ccccc1)C(C)C)C(=O)N[C@@H](CCCCNC(=O)C[C@H](SC1CCCCC1)C(=O)O)C(=O)N[C@@H](CCC(=O)O)C(=O)N[C@@H](Cc1ccc(O)cc1)C(=O)NCC(=O)N[C@H](C(N)=O)C(C)C` (Bz-GVLK(X45)EYGV-NH2): the concentration for half-maximal inhibition (IC50) is over 4 µM.
Same read-out and setting: the figure for `CC(C)C[C@H](NC(=O)[C@@H](NC(=O)CNC(=O)c1ccccc1)C(C)C)C(=O)N[C@@H](CCCCNC(=O)C[C@@H](SCc1cccc2ccccc12)C(=O)O)C(=O)N[C@@H](CCC(=O)O)C(=O)N[C@@H](Cc1ccc(O)cc1)C(=O)NCC(=O)N[C@H](C(N)=O)C(C)C` (Bz-GVLK(X72)EYGV-NH2) is 0.207 µM.
Regarding `CC(C)C[C@H](NC(=O)[C@@H](NC(=O)CNC(=O)c1ccccc1)C(C)C)C(=O)N[C@@H](CCCCNC(=O)C[C@@H](Sc1cccc2ccccc12)C(=O)O)C(=O)N[C@@H](CCC(=O)O)C(=O)N[C@@H](Cc1ccc(O)cc1)C(=O)NCC(=O)N[C@H](C(N)=O)C(C)C` (Bz-GVLK(X23)EYGV-NH2), the IC50 amounted to 2.2 µM.
Take `COc1ccc(CS[C@H](CC(=O)NCCCC[C@H](NC(=O)[C@H](CC(C)C)NC(=O)[C@@H](NC(=O)CNC(=O)c2ccccc2)C(C)C)C(=O)N[C@@H](CCC(=O)O)C(=O)N[C@@H](Cc2ccc(O)cc2)C(=O)NCC(=O)N[C@H](C(N)=O)C(C)C)C(=O)O)cc1` (Bz-GVLK(X22)EYGV-NH2): the IC50 was 1.11 µM.
Same read-out and setting: the figure for `CC(C)C[C@H](NC(=O)[C@@H](NC(=O)CNC(=O)c1ccccc1)C(C)C)C(=O)N[C@@H](CCCCNC(=O)C[C@H](SCCc1ccccc1)C(=O)O)C(=O)N[C@@H](CCC(=O)O)C(=O)N[C@@H](Cc1ccc(O)cc1)C(=O)NCC(=O)N[C@H](C(N)=O)C(C)C` (Bz-GVLK(X54)EYGV-NH2) is 2.74 µM; for `CC(C)C[C@H](NC(=O)[C@@H](NC(=O)CNC(=O)c1ccccc1)C(C)C)C(=O)N[C@@H](CCCCNC(=O)C[C@@H](SCc1cccc([N+](=O)[O-])c1)C(=O)O)C(=O)N[C@@H](CCC(=O)O)C(=O)N[C@@H](Cc1ccc(O)cc1)C(=O)NCC(=O)N[C@H](C(N)=O)C(C)C` (Bz-GVLK(X13)EYGV-NH2) it is 2.67 µM.
`COc1ccc(CS[C@@H](CC(=O)NCCCC[C@H](NC(=O)[C@H](CC(C)C)NC(=O)[C@@H](NC(=O)CNC(=O)c2ccccc2)C(C)C)C(=O)N[C@@H](CCC(=O)O)C(=O)N[C@@H](Cc2ccc(O)cc2)C(=O)NCC(=O)N[C@H](C(N)=O)C(C)C)C(=O)O)cc1` (Bz-GVLK(X66)EYGV-NH2): the IC50 was found to be 1.05 µM.
With `CC(C)C[C@H](NC(=O)[C@@H](NC(=O)CNC(=O)c1ccccc1)C(C)C)C(=O)N[C@@H](CCCCNC(=O)C[C@H](SCc1ccc(Cl)c(Cl)c1)C(=O)O)C(=O)N[C@@H](CCC(=O)O)C(=O)N[C@@H](Cc1ccc(O)cc1)C(=O)NCC(=O)N[C@H](C(N)=O)C(C)C` (Bz-GVLK(X16)EYGV-NH2), the IC50 is 0.74 µM.
In the case of `O=C(C[C@H](Sc1ccc2ccccc2c1)C(=O)O)NCc1ccccc1`, the IC50 is 124 µM.
Take `C=CCN1C(=O)/C(=C/c2ccc(-c3cccc(Cl)c3Cl)o2)C(=O)NC1=S`: the concentration for half-maximal inhibition (IC50) amounted to 25.2 µM.
Still for that read-out and setting: for `CC(C)C[C@H](NC(=O)[C@@H](NC(=O)CNC(=O)c1ccccc1)C(C)C)C(=O)N[C@@H](CCCCNC(=O)C[C@H](Sc1ccccc1Cl)C(=O)O)C(=O)N[C@@H](CCC(=O)O)C(=O)N[C@@H](Cc1ccc(O)cc1)C(=O)NCC(=O)N[C@H](C(N)=O)C(C)C` (Bz-GVLK(X53)EYGV-NH2) the value was 0.857 µM.

For another assay, the target named is T1, NAD-dependent protein deacylase sirtuin-5, mitochondrial. As to the kind of experiment: Competitive inhibition of human recombinant N-terminal Strep2-tagged SIRT5 expressed in Escherichia coli BL21 (DE3) using Abz-GVLK(glutaryl)AY(NO2)GV-NH2 as substrate in presence of NAD+ by fluorescence assay. A digest of the protocol: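 Continuous trypsin-coupled fluorescence assay at 37°C: 10 nM SIRT5, 500 µM NAD+, 500 nM trypsin, 5% DMSO, 0.025-5 µM substrate, 0.01-20 µM inhibitor. Buffer: 20 mM Tris, 150 mM NaCl, 5 mM MgCl2, pH 7.8. Excitation 320 nm, emission 420 nm. Measured in duplicate; IC50 determined at 0.03 µM substrate by log(inhibitor) vs normalized response fit.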
For the compound `CC(C)C[C@H](NC(=O)[C@@H](NC(=O)CNC(=O)CCC(=O)NCCCOCCOCCOCCCNC(=O)CCCC[C@@H]1SC[C@@H]2NC(=O)N[C@@H]21)C(C)C)C(=O)N[C@@H](CCCCNC(=O)CC(Sc1ccc2ccccc2c1)C(=O)O)C(=O)N[C@@H](CCC(=O)O)C(=O)N[C@@H](Cc1ccc(O)cc1)C(=O)NCC(=O)N[C@H](C(N)=O)C(C)C` (stereo partly specified) ({X2-Suc}-GVLK(X9)EYGV-NH2), the inhibitory constant (Ki) was determined as 0.0832 µM.

For orientation: IC50 means the concentration needed to halve the response being measured. As a reminder, the Ki is the equilibrium dissociation constant of an inhibitor or competing ligand from its target.
